# Laboratory results: ChEMBL document CHEMBL4316638, “Bioactive Meroterpenoids and Isocoumarins from the Mangrove-Derived Fungus Penicillium sp. TGM112” (J Nat Prod, 2019)
# Calls of active or inactive are those of the source. The calls are words filed in the database; no cut-off is given here.
# Assays:
# RAW264.7 = experiment: Inhibition of LPS-induced nitric oxide production in mouse RAW264.7 cells preincubated for 30 mins followed by LPS-stimulation and measured after 24 hrs by Griess assay; format: functional, cell-based
# Outline: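 RAW264.7 macrophages seeded at 50 000 cells/well and grown 24 h, then exposed to compound for 30 min at 37 °C before LPS (100 ng/mL) co-incubation for 24 h. Nitrite in supernatant measured by Griess reagent (10 min mixing), absorbance 540 nm. Compounds from 10 mM DMSO stocks; final DMSO ≤0.1%. Dexamethasone positive control. Triplicate runs; IC50 calculated.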
# Helicoverpa armigera = experiment: Insecticidal activity against Helicoverpa armigera hubner measured every other day for 8 days starting from 2 days post dosing; format: functional, organism-based
# Outline: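 Neonate H. armigera larvae fed artificial diet dosed with serial dilutions of compound (1 mg/mL in DMSO) at 200, 100, 50, 25 and 12.5 μL/well in six-well plates; three groups of three larvae, 3 replicates per treatment. Held at 25 ± 1 °C, 80% relative humidity. Dead larvae counted on days 2, 4, 6, 8. DMSO negative, azadirachtin positive, plain diet blank controls.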
# A549 = experiment: Cytotoxicity against human A549 cells measured after 7 days by MTT assay; format: functional, cell-based
# HeLa = experiment: Cytotoxicity against human HeLa cells measured after 7 days by MTT assay; format: functional, cell-based
# HepG2 = experiment: Cytotoxicity against human HepG2 cells measured after 7 days by MTT assay; format: functional, cell-based
# Escherichia coli = experiment: Antibacterial activity against Escherichia coli ATCC 25922 by microplate assay; format: functional, organism-based
# Staphylococcus aureus [1] = experiment: Antibacterial activity against Staphylococcus aureus ATCC 25923 by microplate assay; format: functional, organism-based
# Staphylococcus aureus [2] = experiment: Antibacterial activity against methicillin-resistant Staphylococcus aureus ATCC 33591 by microplate assay; format: functional, organism-based
# Outline: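 MRSA (ATCC 33591) was one strain in a panel of six pathogenic bacteria: four general and two marine Vibrio. Assayed by the microplate method, with ciprofloxacin as positive control.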
# Bacillus cereus = experiment: Antibacterial activity against Bacillus cereus ATCC 11778 by microplate assay; format: functional, organism-based
# Vibrio parahaemolyticus = experiment: Antibacterial activity against Vibrio parahaemolyticus ATCC 17802 by microplate assay; format: functional, organism-based
# Vibrio alginolyticus = experiment: Antibacterial activity against Vibrio alginolyticus ATCC 17749 by microplate assay; format: functional, organism-based; conditions: NBRC 15630 = ATCC 17749
# Caenorhabditis elegans = experiment: Insecticidal activity against Caenorhabditis elegans measured at 12 […]; format: functional, organism-based
# Outline: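 L1 C. elegans (30−40 worms/well) in S medium with E. coli OP50 and chloramphenicol, exposed to compound at 40, 20, 10, 5, 1 and 0 μg/mL diluted in filter-sterilized M-9; 3 replicates per treatment. Plates sealed, kept at 24 °C for 60 h in the dark; dead larvae counted at 12, 24, 36, 48, 60. M-9 negative control, levamisole 1 mg/mL positive control.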
SMILES,inhibition (RAW264.7),IC50 (Helicoverpa armigera),Activity (A549),Activity (HeLa),Activity (HepG2),Activity (Escherichia coli),Activity (Staphylococcus aureus [1]),Activity (Staphylococcus aureus [2]),Activity (Bacillus cereus),Activity (Vibrio parahaemolyticus),Activity (Vibrio alginolyticus),EC50 (Caenorhabditis elegans)
C[C@H](O)CCC[C@@H]1C[C@@H]2C[C@@H](O)CC(O)=C2C(=O)O1,inactive,200 µg/mL,inactive,inactive,inactive,inactive,inactive,inactive,inactive,inactive,inactive,–
O=C1O[C@H](CCCO)Cc2cccc(O)c21,inactive,–,inactive,inactive,inactive,inactive,inactive,inactive,inactive,inactive,inactive,–
COC(=O)CC[C@@H]1Cc2ccc(O)c(OC)c2C(=O)O1,inactive,200 µg/mL,inactive,inactive,inactive,inactive,inactive,inactive,inactive,inactive,inactive,–
C=C1[C@@]23C(=O)O[C@H](C)[C@@]2(O)C(=O)O[C@]1(C)[C@@H](O)C1=C(C)[C@]2(CCC(=O)OC2(C)C)CC[C@@]13C,inactive,100 µg/mL,inactive,inactive,inactive,inactive,inactive,inactive,inactive,inactive,inactive,19.5 µg/mL
c1ccc([C@H]2CN3CCSC3=N2)cc1 [LEVAMISOLE],–,–,–,–,–,–,–,–,–,–,–,4.8 µg/mL
C=C1[C@@]23C(=O)O[C@H](C)[C@@]2(O)C(=O)O[C@]1(C)[C@@H](O)C1=C2COC4CC(=O)OC(C)(C)[C@@]24CC[C@@]13C (some centres undefined),inactive,–,inactive,inactive,inactive,inactive,inactive,inactive,inactive,inactive,inactive,19.1 µg/mL
C=C1[C@@]23C(=O)O[C@H](C)[C@]24O[C@@]2(C(=C)[C@]5(CCC(=O)OC5(C)C)C[C@@H](O)[C@]32C)[C@H](OC(C)=O)[C@@]1(C)OC4=O,inactive,50 µg/mL,inactive,inactive,inactive,inactive,inactive,inactive,inactive,inactive,inactive,–
COc1c(O)ccc2c1C(=O)O[C@H](CCC[C@@H](C)O)C2,inactive,–,inactive,inactive,inactive,inactive,inactive,inactive,inactive,inactive,inactive,–
COc1c(O)ccc2c1C(=O)O[C@H](CCCC(C)=O)C2,inactive,–,inactive,inactive,inactive,inactive,inactive,inactive,inactive,inactive,inactive,–
CC(=O)CCC[C@@H]1Cc2cccc(O)c2C(=O)O1,inactive,–,inactive,inactive,inactive,inactive,inactive,inactive,inactive,inactive,inactive,–
C=C1[C@@]23C(=O)O[C@H](C)[C@]24O[C@@]2(C(=C)[C@]5(C=CC(=O)OC5(C)C)CC[C@]32C)[C@H](O)[C@@]1(C)OC4=O,inactive,–,inactive,inactive,inactive,inactive,inactive,inactive,inactive,inactive,inactive,38.2 µg/mL
C=C1[C@@]23C(=O)O[C@H](C)[C@]24O[C@@]2(C(=C)[C@]5(C=CC(=O)OC5(C)C)C[C@@H](O)[C@]32C)[C@H](OC(C)=O)[C@@]1(C)OC4=O,inactive,–,inactive,inactive,inactive,inactive,inactive,inactive,inactive,inactive,inactive,20.6 µg/mL
C[C@@H](O)CCC[C@H]1OC(=O)c2c(O)cccc2[C@@H]1O,inactive,100 µg/mL,inactive,inactive,inactive,inactive,inactive,inactive,inactive,inactive,inactive,–
COc1ccc2c(c1O)C(=O)O[C@H](CCCO)C2,inactive,–,inactive,inactive,inactive,inactive,inactive,inactive,inactive,inactive,inactive,–
C/C=C(\C)C(=O)O[C@H]1C[C@@H](OC(C)=O)[C@@]2(C(=O)OC)CO[C@H]3[C@@H](O)[C@@](C)([C@]45O[C@@]4(C)[C@H]4C[C@@H]5O[C@@H]5OC=C[C@@]54O)[C@H]4[C@]1(CO[C@]4(O)C(=O)OC)[C@@H]32 [AZADIRACTIN],–,25 µg/mL,–,–,–,–,–,–,–,–,–,–
C=C1[C@]2(C)C(=O)[C@]3(O)[C@@H](C)OC(=O)[C@]13[C@@]1(C)CC[C@@]3(C=CC(=O)OC3(C)C)C(C)=C1[C@@H]2OC(C)=O,inactive,–,inactive,inactive,inactive,inactive,inactive,inactive,inactive,inactive,inactive,–
C[C@@H](O)CCC[C@@H]1Cc2c(O)ccc(O)c2C(=O)O1,inactive,100 µg/mL,inactive,inactive,inactive,inactive,inactive,inactive,inactive,inactive,inactive,–
CC(=O)OCCC[C@@H]1Cc2cccc(O)c2C(=O)O1,inactive,–,inactive,inactive,inactive,inactive,inactive,inactive,inactive,inactive,inactive,–
C=C1[C@@]23C(=O)O[C@H](C)[C@@]2(O)C(=O)O[C@]1(C)[C@@H](OC(C)=O)C1=C(C)[C@]2(CCC(=O)OC2(C)C)CC[C@@]13C,inactive,50 µg/mL,inactive,inactive,inactive,inactive,inactive,inactive,inactive,inactive,inactive,–
CC(=O)CCC[C@@H]1C[C@@H]2C[C@@H](O)CC(O)=C2C(=O)O1,inactive,200 µg/mL,inactive,inactive,inactive,inactive,inactive,inactive,inactive,inactive,inactive,–
